This is an account of results in ChEMBL document CHEMBL1124645, “Minimum-structure enkephalin analogues incorporating L-tyrosine, D(or L)-phenylalanine, and a diamine spacer” (J Med Chem, 1989).

Each structure is given as a SMILES string.

The species named for experiment [1] is Cavia porcellus. Nature of the experiment: Ability to display a naloxone-reversible inhibition of electrically induced contractions in GPI in the presence of 1.0 uM bestatin at concentration 10 e-6 M. It counts as functional.
Experiment [2] is filed under the species Cavia porcellus. Nature of the experiment: Ability to display a naloxone-reversible inhibition of electrically induced contractions in GPI by Morphine at 0.5 uM. It counts as functional.
The species named for experiment [3] is Cavia porcellus. Nature of the experiment: Percentage inhibition of compound against morphine at 10 e-7 M in guinea pig ileum tissue. It counts as functional. In short, it runs like this:
(§1)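 Hartley male guinea pigs (400–450 g); 3–4-cm segments of terminal ileum in a 3.5-mL Krebs bath at 37 ± 0.5 °C, gassed with 95% O2-5% CO2. […] Each was tested at least twice per preparation. Results are the average of at least three ilea from different animals.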

The species entered for experiment [4] is Cavia porcellus. The experiment can be described thus: Ability to display a naloxone-reversible inhibition of electrically induced contractions in GPI by Morphine at 0.1 uM. It counts as functional. In short, it runs like this:
as §1

The species named for experiment [5] is Cavia porcellus. Nature of the experiment: Inhibitory activity in guinea pig ileum tissue in the absence and presence of 10 nM naloxone. The experiment is classed as functional.
The species entered for experiment [6] is Cavia porcellus. The experiment can be described thus: Ability to display a naloxone-reversible inhibition of electrically induced contractions in GPI in the presence of 1 uM bestatin at concentration 2 uM.

Usually Inhibition stands for the share of the control response that was lost under treatment. Consider `N[C@@H](Cc1ccccc1)C(=O)NCCNC(=O)[C@@H](N)Cc1ccc(O)cc1`, for which the Inhibition in experiment [1] amounted to 12%; in experiment [2], 49.5%.

For orientation: inhibition means the share of the control response that was lost under treatment. A lower inhibition goes with a response near the control. `N[C@H](Cc1ccccc1)C(=O)NCCNC(=O)[C@@H](N)Cc1ccc(O)cc1`: in experiment [1], the Inhibition is on record as 8%. Moreover, at 0.1 µM the inhibition in experiment [3] was 49.5%.

As for `CC(=O)N[C@H](Cc1ccccc1)C(=O)NCCNC(=O)C(N)Cc1ccc(O)cc1` (some centres not stated), the Inhibition in experiment [1] came to 89.5%. Besides, in experiment [4], the Relative potency is 1.6. For the same molecule, the Ke in experiment [5] is given as 4 nM. This molecule displayed an inhibition at 0.1 µM in experiment [3] of 40%.

For the molecule `CC(=O)N[C@H](Cc1ccccc1)C(=O)NCC(C)(C)NC(=O)C(N)Cc1ccc(O)cc1` (some centres not stated), the Inhibition in experiment [1] was 91.5%. Also, the Relative potency in experiment [4] stood at 21.2. For the same molecule, in experiment [5], the Ke was found to be 4.2 nM. The molecule further showed an inhibition at 0.1 µM in experiment [3] of 43.5%.

In the case of `CC(=O)N[C@H](Cc1ccccc1)C(=O)NC(C)(C)CNC(=O)C(N)Cc1ccc(O)cc1` (some centres not stated), the Inhibition in experiment [1] is given as 42.5%. This molecule also returned a Relative potency in experiment [4] of 0.27. Besides, in experiment [3], 0.1 µM produced 40% inhibition.

With `CC(=O)N[C@H](Cc1ccccc1)C(=O)NCCC(C)(C)NC(=O)C(N)Cc1ccc(O)cc1` (some centres not stated), the Inhibition in experiment [1] stood at 53%. In experiment [4], this molecule came in with an Inhibition of 40% and a Relative potency of 0.22. In addition, the Ke in experiment [5] came out at 3.3 nM.

In the case of `CC(=O)N[C@H](Cc1ccccc1)C(=O)NCCCNC(=O)C(N)Cc1ccc(O)cc1` (some centres not stated), the Inhibition in experiment [1] is 29.5%. In experiment [4], this molecule yielded an Inhibition of 47% and a Relative potency of 0.0077. Besides, in experiment [5], the Ke worked out at 4.4 nM.

In the case of `CC(=O)NC(Cc1ccccc1)C(=O)NC(C)(C)CNC(=O)C(N)Cc1ccc(O)cc1` (stereo in doubt), the Inhibition in experiment [1] came to 16.3%. Besides, the inhibition at 0.1 µM in experiment [3] worked out at 47%.

Take `CC(=O)NC(Cc1ccccc1)C(=O)NCC(C)(C)NC(=O)C(N)Cc1ccc(O)cc1` (stereo in doubt): the Inhibition in experiment [1] was 79.3%. Besides, in experiment [4], the Relative potency was determined as 10. For the same molecule, the Ke in experiment [5] is 1.4 nM. For the same molecule, the inhibition at 0.1 µM in experiment [3] is 47%.

Turning to `CC(=O)NC(Cc1ccccc1)C(=O)NCCC(C)(C)NC(=O)C(N)Cc1ccc(O)cc1` (stereo in doubt), in experiment [1], the Inhibition is on record as 50.5%. Further, in experiment [4], the Inhibition is 47% and the Relative potency is 0.052. Further, the Ke in experiment [5] is recorded as 2.1 nM.

With `CC(=O)NC(Cc1ccccc1)C(=O)NCCNC(=O)C(N)Cc1ccc(O)cc1` (stereo in doubt), in experiment [1], the Inhibition was 10%. The molecule further gave an inhibition at 0.1 µM in experiment [3] of 49.5%.

As for `CC(=O)NC(Cc1ccccc1)C(=O)NCCCNC(=O)C(N)Cc1ccc(O)cc1` (stereo in doubt), the Inhibition in experiment [1] was found to be 5%; in experiment [6] it was 8%.
